High-throughput results as filed in PubChem BioAssay.
This is a sample that favours compounds with a hit; in the whole collection about 2.4% have one here.
pCIP destab = compounds decreasing mouse p/CIP protein stability; Q05BA5; F442A p/CIP-EGFP cells, EGFP fluorescence, 16 h; decrease of EGFP signal, % at 10 µM; actives 0.01% (n = 290,000);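 active means EGFP signal decrease of at least 30% at 10 µM or well 3 SD below plate mean, unless failing retest; inactive means the rest, including hits failing retest or dose response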
PP5 primary = PP5 (human) phosphatase inhibition. actives 0.18% (n = 320,000). purified PP5c, OMFP substrate fluorescence. AID 1987. inhibition, % at 6.7 µM;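 active means inhibition above the campaign's mean inhibition across all tested compounds plus 3 SD, cut at about 9.5% in these data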
Fh CTSL1 inh = blocks F. hepatica cathepsin L1 in PFM18AAP counter-screen; recombinant F. hepatica cathepsin L1, Z-Leu-Arg-MCA fluorescence; actives 0.49% (n = 300,000); inhibition, % at 5.96 µM;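 active means inhibition above the mean of all tested compounds plus 3 SD, set per screening campaign, cut at about 17% in these data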
T cruzi repl = T. cruzi replication inhibition; T. cruzi beta-gal in NIH3T3, luminescence, 90 h; inhibition, % (test concentration not listed); actives 1.4% (n = 300,000); AID 1885;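 active means mean inhibition across valid replicates above about 55%, limit read from the data; inconclusive means mean below that limit but half or more replicates reach it; inactive means mean below it, under half of replicates reach it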;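 further: signal also drops with host cell toxicity which is not excluded here; higher percent means less beta-gal luminescence so fewer parasites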
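System: NIH/3T3 fibroblasts plus reporter T. cruzi. Medium: DMEM plus 2% FBS. Probe or stimulus: 5000 reporter trypomastigotes per well. Compound: single 50 nL compound addition per well in DMSO. Incubation: co-culture of at least 90 h after 3 h attachment. Detection: GalScreen β-gal luminescence, detergent lysis, 60 min. Evaluation: parasite load inhibition, %.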
JMJD2C inh = human JMJD2C demethylase inhibition | Q9H3R0 | AID 2099 | inhibition, % at 2.35 µM | actives 0.069% (n = 330,000) | GST-JMJD2C(1-420) H3K9me3 demethylation, DELFIA europium;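 active means more than half of a compound's replicate wells show inhibition beyond 50%, single wells judged on their own value; inconclusive means some, but no more than half, of replicates pass 50% inhibition; inactive means no replicate passes 50% inhibition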;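 further: signal counts dimethyl H3K9 product captured on neutravidin plate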
Target sequence (Q9H3R0 1-420 limits assumed): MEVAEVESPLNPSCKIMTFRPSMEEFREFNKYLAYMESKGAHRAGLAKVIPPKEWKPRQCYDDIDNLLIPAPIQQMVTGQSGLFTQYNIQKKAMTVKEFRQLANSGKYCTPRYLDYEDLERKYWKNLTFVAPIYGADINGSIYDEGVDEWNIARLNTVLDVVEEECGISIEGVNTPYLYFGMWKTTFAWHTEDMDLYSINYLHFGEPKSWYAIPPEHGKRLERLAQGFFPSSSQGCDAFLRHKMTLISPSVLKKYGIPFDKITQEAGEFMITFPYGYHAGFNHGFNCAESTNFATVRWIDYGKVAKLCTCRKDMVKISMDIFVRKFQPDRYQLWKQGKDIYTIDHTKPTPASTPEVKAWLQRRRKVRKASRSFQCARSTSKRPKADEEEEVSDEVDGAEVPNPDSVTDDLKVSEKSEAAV
Cardio protect = modulators protecting cardiomyocytes from myocardial damage | H9c2 cardiomyocytes, H2O2 injury protection, ATPLite, 2 h | protection from H2O2 cell death, % at 20 µM | actives 0.63% (n = 360,000);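 active means compounds giving at least 50% protection of heart cells from peroxide-induced death in the single-dose screen, raw or plate-pattern-corrected value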
Numbers stand for hits; i = inactive; ? = inconclusive; nt = no result shown.

SMILES	pCIP destab	PP5 primary	Fh CTSL1 inh	T cruzi repl	JMJD2C inh	Cardio protect
COc1cccc(/C=C/C(=O)OCC(=O)N2CCCC2)c1OC	nt	nt	nt	nt	i	i
C1CCC(OCCN2CCN(CCOC3CCCCC3)CC2)CC1	i	i	i	55.1	i	i
CC(O)CNc1ccc(-c2nn(C)c(=O)c3ccccc23)cc1[N+](=O)[O-] (stereo not drawn)	i	i	i	i	i	i
Cc1ccc(-n2c(SCC(=O)NC3CCS(=O)(=O)C3)nc3ccccc3c2=O)c(C)c1 (stereo not drawn)	nt	nt	nt	nt	nt	i
CCC(C)(C)n1nnnc1C(c1cccnc1)N1CCN(c2cccc(C(F)(F)F)c2)CC1 (stereo not drawn)	i	i	i	62	i	i
Cc1ccc(C)c(N=Nc2ccc(O)c3ncccc23)c1	i	i	i	i	i	i
Cc1cccc(NC(c2ccc(O)cc2)c2ccc3ccc(C)nc3c2O)n1 (stereo not drawn)	i	i	i	i	i	92
Cc1ccc(C(=O)Nc2cccc(N(C)S(C)(=O)=O)c2)cc1S(=O)(=O)Nc1ccccc1	i	i	19	i	i	i
C=C1CCC2C(C)(C(=O)O)CCCC2(C)C1CCC(CO)CCO (stereo not drawn)	nt	nt	nt	nt	nt	i
COc1cc(C(=O)Nc2cc(S(C)(=O)=O)ccc2Cl)ccc1OCC(=O)N1CCOCC1	nt	i	nt	nt	i	i
O=C(NCc1n[nH]c(=O)c2ccccc12)C1CC(=O)N(c2ccccc2)C1 (stereo not drawn)	nt	i	i	i	i	67
COc1ccccc1CNC(=O)c1cc(-c2cc(F)ccc2OC(C)C)n[nH]1	nt	nt	nt	nt	nt	i
C/C(=N\NC(=O)CCCNc1ccccc1)c1ccncc1	i	i	i	i	i	i
C/C(CC1CC2=C(CC1(C)C)C(C)(C)CCC2)=N\NC(N)=S (stereo not drawn)	i	i	i	55.7	i	i
CC(C)N=c1scc(-c2cccs2)n1/N=C/c1ccc(O)c(O)c1O	i	i	i	nt	i	50
CCN(c1ccccc1)S(=O)(=O)c1ccc(C(=O)N(CCN(C)C)c2nc3c(F)cc(F)cc3s2)cc1	i	i	i	i	i	nt
COc1c(OC)c(O)c2c(=O)c(O)c(-c3ccccc3)oc2c1OC	i	i	i	i	i	i
Nc1ccc(N2CCCCC2)cc1N1CCCCC1	i	i	i	62	i	i
N=c1c2c(-c3ccccc3)c(-c3ccccc3)n(Cc3ccccc3)c2ncn1CCCn1ccnc1	i	i	i	59.7	i	i
O=C1C(Cl)=C(NC(=O)c2ccccc2)C(=O)C(Cl)=C1NC(=O)c1ccccc1	i	i	i	68	i	i
COc1ccc(NC(=O)CN(C)C(=O)Cc2n[nH]c(=O)c3ccccc23)cc1	nt	i	i	i	i	61
COc1ccccc1NC(=O)Nc1nc(CC(=O)N2CCN(c3ccc(F)cc3)CC2)cs1	nt	i	i	i	i	i
CC(=O)N(C(C)=O)c1ncn(C)c1S(=O)(=O)Nc1ccccc1	nt	nt	nt	nt	nt	i
CCc1noc(C)c1C(=O)N1CCN(S(=O)(=O)c2ccc(Cl)s2)CC1	nt	i	i	i	i	i
CCN=C1NN=C(c2ccc(C)cc2)CS1	i	i	i	i	i	i
SMILES	pCIP destab	PP5 primary	Fh CTSL1 inh	T cruzi repl	JMJD2C inh	Cardio protect
COCCNC(=O)C(=O)c1c(-c2ccccc2)[nH]c2ccccc12	i	i	i	i	i	i
COc1cc(/C=C(\C#N)C(=O)Nc2ccccc2F)ccc1OCCN1CCOCC1	i	i	i	i	i	67
CCCCn1cnc2c(c(-c3ccccc3)c(-c3ccccc3)n2Cc2ccco2)c1=N	i	i	i	i	i	i
CCc1cccc2c(C(=S)N3CCCC3)c[nH]c12	i	i	i	i	i	i
CN1CCN(c2nc(-c3ccc(Br)cc3)nnc2-c2ccccc2)CC1	i	i	i	65.1	i	i
COC(=O)c1cc(NC(=O)c2cc(-c3ccc(Cl)cc3)oc2C(F)(F)F)ccc1N1CCOCC1	i	i	i	63	i	i
O=C(Nc1ccc(S(=O)(=O)N2CCOCC2)cc1)c1ccc([N+](=O)[O-])s1	nt	i	i	72	i	i
O=C(C1=C[C@H](C2CCCCC2)C[C@H](OCc2ccc(CO)cc2)O1)N1CCN(Cc2ccc3c(c2)OCO3)CC1	i	i	i	57	i	i
CN(c1ccccc1)S(=O)(=O)c1cccc(C(=O)NCC(c2cccs2)N2CCOCC2)c1 (stereo not drawn)	nt	nt	nt	nt	nt	i
CCOc1ccccc1Nc1nnc(SCC(=O)NC2CC2)s1	nt	nt	nt	nt	i	i
O=C(NC1CCCC1)C(c1ccc(F)cc1)N(Cc1ccc(Cl)cc1)C(=O)CCl (stereo not drawn)	i	i	41	i	i	i
CCOc1ccccc1OCC(=O)Nc1ccc(N2CCOCC2)cc1N1CCOCC1	nt	nt	nt	nt	nt	i
CC(=O)OCN(C#N)c1nc(N(C)C)nc(N(C)C)n1	i	i	i	i	i	i
Cc1nc(N2N=C(c3ccc(Cl)cc3)CC2c2ccco2)sc1C(=O)N(C)C (stereo not drawn)	i	i	25	i	i	i
C[C@H](NC(=O)[C@H](Cc1ccccc1)NC(=O)c1cc2cc(Cl)ccc2n1C)C(=O)O	i	i	i	i	i	i
Cc1nn(Cc2cccc(F)c2)c(C)c1NC(=O)c1ccc(COc2ccccc2Cl)cc1	i	i	i	57.3	i	i
Cc1ccc(-n2nnnc2-c2cnc3ccc(Cl)cc3c2-c2ccccc2)cc1	i	i	i	i	i	i
CC1CC(C)CN(CCCNC(=O)c2ccc3c(c2)ncn3C2CCCC2)C1 (stereo not drawn)	i	i	i	i	i	i
Cc1cc(=O)[nH]c2nnc(-c3ccc(Cl)cc3)n12	i	i	i	i	i	i
CC(C)(C)c1nn(-c2ccccc2)c2[nH]c(=O)c(C=O)cc12	i	i	i	i	i	56.8
CN(Cc1ccccc1)C(=O)COC(=O)CN1C(=O)c2ccccc2C1=O	nt	nt	nt	nt	i	i
O=C(Nc1nc(-c2ccco2)c(-c2ccco2)s1)c1cnccn1	nt	i	i	70.4	i	nt
O=C(CCl)NN1C(=O)NC(c2ccccc2)(c2ccccc2)C1=O	i	i	80	i	i	i
CCCC(C)C(=O)Nc1ncc(S(=O)(=O)c2ccc([N+](=O)[O-])cc2)s1 (stereo not drawn)	i	i	i	63	i	i
Oc1ccc(Cl)cc1C=Nc1ccc(Br)cc1	i	i	i	i	i	50
Nc1ccc(N2CCCCC2)c2nonc12	i	11	79	i	i	i
O=C(Nc1ccccc1N1CCCCC1)c1ccc(-c2ccc(Cl)cc2)o1	i	i	i	i	i	i
